MrgX1 agonist: agonists of human MrgX1 receptor; B-score at 10 µM; AID 588627; Q96LB2; MrgX1-HEK293 cells, Fluo-4 calcium fluorescence, agonist mode; hits give high values; hit rate 0.44% among 310,000;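 active means calcium response B-score plate-corrected fluorescence ratio at least 3 library SD, with starting fluorescence B-score inside 5 SD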
Target sequence (Q96LB2 whole entry, looked up): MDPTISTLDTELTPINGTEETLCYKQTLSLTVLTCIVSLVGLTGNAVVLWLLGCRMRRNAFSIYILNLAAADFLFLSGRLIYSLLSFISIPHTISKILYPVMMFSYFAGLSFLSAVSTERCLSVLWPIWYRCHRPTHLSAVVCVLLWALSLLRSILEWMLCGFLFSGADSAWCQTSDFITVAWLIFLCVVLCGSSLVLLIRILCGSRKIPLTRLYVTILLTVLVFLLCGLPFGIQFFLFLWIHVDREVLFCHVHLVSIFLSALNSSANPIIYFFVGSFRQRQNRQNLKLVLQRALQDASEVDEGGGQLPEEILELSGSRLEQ
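Assay system: stable human MrgX1 HEK293 cell line. Quantity: 15,000 cells per well. Schedule: cells plated overnight, dye loaded 0.5 h 37 °C, 0.5 h room temperature. Detection: Fluo-4 NW calcium-flux fluorescence, kinetic read. Read-out basis: peak-minus-minimum fluorescence over baseline, converted to B scores. Control set: positive and negative control wells on each plate.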
RGS4 pot: potentiators or activators of RGS4 | HEK293 M3R/inducible RGS4, carbachol calcium flux Fluo4; hits give low values | B-score at 10 µM | hit rate 0.92% among 310,000 | AID 463111;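 active means B-score of the integrated calcium signal more than 4 SD below the library mean, with starting fluorescence not abnormally high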;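 further: negative B-score means reduced calcium response which marks RGS4 activation or potentiation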
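Reagent: ECmax carbachol challenge; Test system: M3R-expressing HEK293 line, RGS4 induced by doxycycline; Schedule: overnight RGS4 induction, 30 min dye load 37 °C, 20 min compound RT; Detection: calcium dye Fluo4 fluorescence; Read-out: Agonist-evoked peak-minus-minimum fluorescence over baseline, integrated ratio, B score.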
RGS4 block: inhibitors of human RGS4. P49798. HEK293 M3R/RGS4 inducible, Fluo-4 calcium flux; hits give high values; triggered by carbachol at its EC20. B-score at 10 µM. hit rate 0.45% among 310,000. AID 463165;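 active means B-score, a plate-corrected calcium signal, over three deviations above library mean, with baseline fluorescence within five deviations of library mean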;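 further: RGS4 expression induced by doxycycline in cells with stable M3 receptor; B-score is computed from the integrated fluorescence ratio over baseline after carbachol; higher B-score means a larger calcium signal and so more RGS4 inhibition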
Target sequence (P49798 whole entry, looked up): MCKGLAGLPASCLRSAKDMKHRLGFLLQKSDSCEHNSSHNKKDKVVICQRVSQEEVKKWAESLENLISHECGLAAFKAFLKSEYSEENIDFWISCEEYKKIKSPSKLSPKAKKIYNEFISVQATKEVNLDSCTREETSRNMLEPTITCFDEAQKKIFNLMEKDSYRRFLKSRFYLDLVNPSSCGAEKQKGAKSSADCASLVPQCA
MrgX1 antagonist: blocks BAM8-22 activation of human MrgX1 receptor. Q96LB2. AID 588676. MRGX1-HEK293 calcium flux, Fluo-4, BAM8-22 antagonism; hits give low values. hit rate 1.3% among 310,000. B-score at 10 µM;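 active means calcium-response B-score plate-corrected more than 3 library SD below zero, starting fluorescence within 5 deviations, no agonist response on first addition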;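 further: peak minus trough fluorescence over baseline after final BAM8-22 challenge near maximal dose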
MrgX1 PAM: human MrgX1 positive allosteric modulation, primary screen; Q96LB2; MrgX1-HEK293, Fluo-4 calcium flux, FDSS; hits give high values; B-score at 10 µM; hit rate 0.63% among 310,000;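 active means plate-corrected calcium response at least 3 library SD above typical, normal starting fluorescence, not activating the receptor alone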;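 further: compound read alongside a low EC10 to EC30 dose of BAM8-22 agonist; peak minus trough fluorescence over baseline measured at the second addition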
MrgX1 ant reconf: confirmation of human MrgX1 receptor antagonists; shares compounds with MrgX1 antagonist; MrgX1-HEK293, BAM8-22 calcium flux, Fluo-4; hits give low values; remaining BAM8-22 calcium response % of control (hits give low values), % at 10 µM; AID 602420; hit rate 19% among 2,300;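 active means remaining agonist calcium response no higher than 100% minus 3 SD of agonist-only control wells, with starting fluorescence near control levels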;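 further: agonist BAM8-22 given at a near maximal EC90 to ECmax level; peak minus minimum fluorescence divided by baseline after agonist addition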
HEK293 Ca flux: MrgX1 antagonist counter-screen hit in parental HEK293 cells. shares compounds with MrgX1 antagonist. Fluo-4 calcium fluorescence, FDSS. fluorescence ratio F(max-min)/F0 at 10 µM. hit rate 2% among 4,000;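 active means duplicate-averaged calcium fluorescence ratio at least three times the standard deviation of buffer wells, a nonspecific response in parental cells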
HEK293 Ca counter: MrgX1 allosteric activator counter-screen hit in parental HEK293 cells | hit rate 0.4% among 4,000 | shares compounds with MrgX1 antagonist | parental HEK293 calcium flux, Fluo-4 fluorescence ratio; hits give high values | fluorescence ratio F(max-min)/F0 at 10 µM;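 active means calcium fluorescence ratio, averaged over duplicates, at least 3 SD of the buffer-well ratio, meaning a nonspecific response in receptor-free cells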;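 further: untransfected parental HEK293 lacking MrgX1 used as counterscreen for MrgX1 allosteric activators; fluorescence change taken during the second addition on a kinetic imager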
HEK293 Ca cntr2: counter-screen for MrgX1 activators: effect in parental HEK293 cells. shares compounds with MrgX1 antagonist. Fluo-4 calcium fluorescence (FDSS); hits give high values. fluorescence ratio F(max-min)/F0 at 10 µM. hit rate 8.7% among 4,000. AID 624115;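 active means calcium fluorescence ratio at least three times the spread of buffer wells, meaning a non-specific response in parental cells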
Starred values were filed as active, the others as inactive; i = inactive; · = no result given. A selection: hits, their analogues and other compounds. The true share with any hit is near 3.5%.

SMILES	MrgX1 agonist	RGS4 pot	RGS4 block	MrgX1 antagonist	MrgX1 PAM	MrgX1 ant reconf	HEK293 Ca flux	HEK293 Ca counter	HEK293 Ca cntr2
NC(=O)c1ccccc1NC(=O)CN1CCN(Cc2ccc(Cl)cc2Cl)CC1	i	i	i	i	i	·	·	·	·
Cn1c(C(C)(O)C(O)c2ccccc2)nc2ccccc21 (stereo not given)	i	i	i	i	i	·	·	·	·
CCOc1ccc(C2C(C#N)=C(N)Oc3cc(O)ccc32)cc1OCC (stereo not given)	i	i	i	i	i	·	·	·	·
COC(=O)C1=C(C)NC(=O)CC1c1ccc(F)c(Br)c1 (stereo not given)	i	i	i	-4.59*	i	i	i	i	i
COc1ccc(COC(=O)c2ccc(S(=O)(=O)N3CCC(C)CC3)cc2)cc1	i	i	i	-6.79*	i	i	i	i	i
O=C(CSc1nnc(C2COc3ccccc3O2)o1)N1CCCc2ccccc21 (stereo not given)	i	i	i	-4.54*	i	i	i	i	i
CC(Oc1ccccc1Cl)c1nnc(N)s1 (stereo not given)	i	i	i	-7.82*	i	i	i	i	i
CC(=O)c1cccc(S(=O)(=O)NC2CC2)c1	i	i	i	-6.76*	i	i	i	i	i
CCCC(=O)Nc1cc(OC)c(NC(=O)NC2CCCCC2)cc1OC	i	i	i	-4.58*	i	i	i	i	i
CC(CN1CCCCC1)OC(=O)c1ccc2c(c1)OCO2 (stereo not given)	i	i	i	i	i	·	·	·	·
CCOC(=O)C1=C(CC)Nc2ccccc2N=C1NC(=O)Nc1ccc(Cl)c(Cl)c1	i	i	i	-6.1*	i	49.8%*	i	i	i
Cc1ccc(-c2nnc3n2CCCCC3)cc1	i	i	i	i	i	·	·	·	·
COc1cc(/C=C(/C(=O)O)c2ccc(-c3ccccc3)cc2)cc(OC)c1OC	i	i	i	i	i	·	·	·	·
O=C(CSc1nnc(CNC(=O)c2cccs2)o1)NC1CCCCC1	i	i	i	-7.08*	i	i	i	i	i
Cc1cc(C)cc(-n2ncc3c2CCCC3NC(=O)CN2CCCCC2=O)c1 (stereo not given)	i	i	i	-8.32*	i	i	i	i	i
COCCn1nnnc1C(c1cccs1)N1CCN(c2nc3ccccc3s2)CC1 (stereo not given)	i	i	i	i	i	·	·	·	·
O=C(CN(Cc1ccc(F)cc1)S(=O)(=O)c1ccc(S(=O)(=O)N2CCOCC2)cc1)Nc1ccccc1	i	i	i	i	i	·	·	·	·
COc1cccc(CNC(=O)c2cc(S(=O)(=O)N3CCOCC3)cn2C)c1	i	i	i	i	i	·	·	·	·
O=C(CC(NC(=O)c1ccccc1Cl)c1ccccc1)NC1=NCCS1 (stereo not given)	i	i	i	-6.63*	i	i	i	i	i
COCCn1c(SCC(=O)N2CC(=O)Nc3ccccc32)nnc1-c1ccoc1C	i	i	i	-10.9*	i	i	i	i	i
CSc1ccc(NC(=O)N2CC=C(n3c(=O)[nH]c4ccccc43)CC2)cc1	i	i	i	-4.66*	i	i	i	i	i
CCc1nnc(NC(=O)c2nc(S(=O)(=O)Cc3ccc(C)cc3)ncc2Cl)s1	i	i	i	-7.15*	i	73.3%*	i	i	i

Screening results deposited in PubChem by Johns Hopkins Ion Channel Center.
